In brackets after ≈: the same amount, converted by molar mass. Activity calls are given as the source filed them. The rule behind the calls is not given here.
How the values were obtained:
Type in all cases: functional
[1] = Anti-inflammatory activity at 100 ug/ml using bovine serum albumin and egg albumin proteins incubated at 37 degC for 20 mins and then heated to 95 degC for 20 mins by UV-visible Spectrophotometry based protein denaturation method
Summary of the method: (§1)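 Albumin (bovine serum or egg) at 1% in 50 mM sodium phosphate buffer pH 6.4. Mixture is 0.1 ml test sample (1 mg/ml) plus 0.2 ml albumin, made to 5 ml with buffer. Held 37 °C for 20 min, then 95 °C for 20 min. Cooled to room temperature, turbidity read at 660 nm. % inhibition = (Abs control − Abs sample)/Abs control × 100. Triplicate, averaged.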

[2] = Anti-inflammatory activity using bovine serum albumin and egg albumin proteins incubated at 37 degC for 20 mins and then heated to 95 degC for 20 mins by UV-visible Spectrophotometry based protein denaturation method; summary of the method: as §1
[3] = Anti-inflammatory activity at 50 ug/ml using bovine serum albumin and egg albumin proteins incubated at 37 degC for 20 mins and then heated to 95 degC for 20 mins by UV-visible Spectrophotometry based protein denaturation method; summary of the method: as §1
Salmonella typhi [4] = experiment: Antimicrobial activity against Salmonella typhi incubated for 12 to 16 hrs by tube dilution method
Summary of the method: (§2)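 Broth tube dilution, two-fold serial dilutions from 500 to 1.9 µg/mL plus a drug-free control tube. Each tube inoculated with 1 mL culture at OD 0.2 (~McFarland standard), 37 °C for 12-16 h. Turbidity compared with the control tube. MIC is the lowest concentration giving complete growth inhibition.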

Micrococcus luteus [5] = experiment: Antimicrobial activity against Micrococcus luteus at 1 mg/ml incubated for 20 to 30 mins followed by incubation for 24 hrs at 37 degC by agar plate method
Summary of the method: (§3)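 Agar well diffusion on nutrient agar. Plates swabbed with 60 µL inoculum; 8 mm wells loaded with 100 µL of compound at 1.0 mg/mL. Held 20–30 min at 4 °C for diffusion, then 24 h at 37 °C. Inhibition zone diameter read in mm. Triplicate.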

Salmonella paratyphi [6] = experiment: Antimicrobial activity against Salmonella paratyphi incubated for 12 to 16 hrs by tube dilution method; summary of the method: as §2
Micrococcus luteus [7] = experiment: Antimicrobial activity against Micrococcus luteus incubated for 12 to 16 hrs followed by plating in nutrient agar by tube dilution method
Summary of the method: (§4)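 Tube dilution, serial from 500 to 1.9 µg/mL, plus drug-free control tube. Each tube inoculated with 1 mL culture at OD 0.2, incubated 37 °C for 12–16 h. MIC is the lowest concentration with no growth by turbidity. MBC is found by plating each tube on nutrient agar: the lowest concentration at which all cells are killed.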

Micrococcus luteus [8] = experiment: Antimicrobial activity against Micrococcus luteus incubated for 12 to 16 hrs by tube dilution method; summary of the method: as §4
Salmonella paratyphi [9] = experiment: Antimicrobial activity against Salmonella paratyphi at 1 mg/ml incubated for 20 to 30 mins followed by incubation for 24 hrs at 37 degC by agar plate method; settings: for diameter of the inhibition zone (DIZ): Salmonella enterica subsp. enterica serovar Paratyphi A
Summary of the method: (§5)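 Agar well diffusion on nutrient agar. Plates swabbed with 60 µL inoculum, 8 mm wells loaded with 100 µL sample at 1.0 mg/mL, streptomycin standard and control in separate wells. Plates held 20–30 min at 4 °C for diffusion, then 24 h at 37 °C. Zone diameter read in mm; triplicate.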

Staphylococcus aureus = experiment: Antimicrobial activity against Staphylococcus aureus at 1 mg/ml incubated for 20 to 30 mins followed by incubation for 24 hrs at 37 degC by agar plate method; summary of the method: as §3
Salmonella typhi [10] = experiment: Antimicrobial activity against Salmonella typhi at 1 mg/ml incubated for 20 to 30 mins followed by incubation for 24 hrs at 37 degC by agar plate method; settings: for diameter of the inhibition zone (DIZ): Salmonella enterica subsp. enterica serovar Typhi; summary of the method: as §5
Salmonella typhi [11] = experiment: Antimicrobial activity against Salmonella typhi incubated for 12 to 16 hrs followed by plating in nutrient agar by tube dilution method
Summary of the method: (§6)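 After 12-16 h at 37 °C in tube dilution (500 to 1.9 µg/mL; 1 mL inoculum at OD 0.2), the culture from each tube was plated on nutrient agar. MBC is the concentration at which cells are completely killed.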

Salmonella paratyphi [12] = experiment: Antimicrobial activity against Salmonella paratyphi incubated for 12 to 16 hrs followed by plating in nutrient agar by tube dilution method; summary of the method: as §6
[13] = Salmonella enterica subsp. enterica serovar Typhi
[14] = Salmonella enterica subsp. enterica serovar Paratyphi A
[15] = Salmonella enterica, read-out: DIZ

SMILES | inhibition [1] | IC50 [2] | inhibition [3] | MIC (Salmonella typhi [4]; [13]) | diameter of the inhibition zone (DIZ) (Micrococcus luteus [5]) | MIC (Salmonella paratyphi [6]; [14]) | MBC (Micrococcus luteus [7]) | MIC (Micrococcus luteus [8]) | diameter of the inhibition zone (DIZ) (Salmonella paratyphi [9]) | diameter of the inhibition zone (DIZ) (Staphylococcus aureus) | diameter of the inhibition zone (DIZ) (Salmonella typhi [10]) | MBC (Salmonella typhi [11]; [13]) | MBC (Salmonella paratyphi [12]; [14]) | further results
O=C([O-])Cc1ccccc1Nc1c(Cl)cccc1Cl.[Na+] [DICLOFENAC SODIUM] | 93.1% | 53.7 µg/mL | 66.4% |  |  |  |  |  |  |  |  |  |  | 
Brc1ccc(-c2cn(Cc3cn(-c4ccccc4)nc3-c3ccccc3)nn2)cc1 | inactive | Not Active | inactive | inactive | inactive | inactive | inactive | inactive | inactive | inactive | inactive | inactive | inactive | 
Cc1ccc(-c2cn(Cc3cn(-c4ccccc4)nc3-c3ccccc3)nn2)cc1 | inactive | Not Active | inactive | inactive | inactive | inactive | inactive | inactive | inactive | inactive | inactive | inactive | inactive | 
Cc1ccc(-c2nn(-c3ccccc3)cc2Cn2cc(-c3ccccc3)nn2)cc1 | inactive | Not Active | inactive | inactive | inactive | inactive | inactive | inactive | inactive | inactive | inactive | inactive | inactive | 
[N-]=[N+]=NCc1cn(-c2ccccc2)nc1-c1ccccc1 | inactive | Not Active | inactive | inactive | inactive | inactive | inactive | inactive | inactive | inactive | inactive | inactive | inactive | 
Nc1ccc(-c2cn(Cc3cn(-c4ccccc4)nc3-c3ccccc3)nn2)cc1 | inactive | Not Active | inactive | inactive | inactive | inactive | inactive | inactive | inactive | inactive | inactive | inactive | inactive | 
COc1ccc(-c2cn(Cc3cn(-c4ccccc4)nc3-c3ccccc3)nn2)cc1 | inactive | Not Active | inactive | inactive | inactive | inactive | inactive | inactive | inactive | inactive | inactive | inactive | inactive | 
Cc1ccc(-n2cc(CN=[N+]=[N-])c(-c3ccccc3)n2)cc1 | inactive | Not Active | inactive | inactive | inactive | inactive | inactive | inactive | inactive | inactive | inactive | inactive | inactive | 
[N-]=[N+]=NCc1cn(-c2ccccc2)nc1-c1ccc(Cl)cc1 | inactive | Not Active | inactive | inactive | inactive | inactive | inactive | inactive | inactive | inactive | inactive | inactive | inactive | 
COC(=O)c1nnn(Cc2cn(-c3ccccc3)nc2-c2ccc(C)cc2)c1C(=O)OC | inactive | Not Active | inactive | inactive | inactive | inactive | inactive | inactive | inactive | inactive | inactive | inactive | inactive | 
Cc1ccc(-n2cc(Cn3cc(-c4ccccc4)nn3)c(-c3ccccc3)n2)cc1 | inactive | Not Active | inactive | inactive | inactive | inactive | inactive | inactive | inactive | inactive | inactive | inactive | inactive | 
COC(=O)c1nnn(Cc2cn(-c3ccccc3)nc2-c2ccc(Cl)cc2)c1C(=O)OC | inactive | Not Active | inactive | inactive | inactive | inactive | inactive | inactive | inactive | inactive | inactive | inactive | inactive | 
Fc1ccc(-c2cn(Cc3cn(-c4ccccc4)nc3-c3ccccc3)nn2)cc1 | inactive | Not Active | inactive | inactive | inactive | inactive | inactive | inactive | inactive | inactive | inactive | inactive | inactive | 
CN[C@@H]1[C@H](O[C@H]2[C@H](O[C@H]3[C@H](O)[C@@H](O)[C@H](N=C(N)N)[C@@H](O)[C@@H]3N=C(N)N)O[C@@H](C)[C@]2(O)C=O)O[C@@H](CO)[C@H](O)[C@H]1O [STREPTOMYCIN] |  |  |  |  |  |  | 6.25 µg/mL (≈ 10.7 µM) | 6.25 µg/mL (≈ 10.7 µM) |  |  |  |  |  | MIC (Salmonella typhi [4]; Salmonella enterica): 6.25 µg/mL (≈ 10.7 µM); zone of inhibition at 1000 µg/mL (Micrococcus luteus [5]; read-out: DIZ): 22.5 mm; MIC (Salmonella paratyphi [6]; Salmonella enterica): 6.25 µg/mL (≈ 10.7 µM); zone of inhibition at 1000 µg/mL (Salmonella paratyphi [9]; [15]): 30 mm; zone of inhibition at 1000 µg/mL (Staphylococcus aureus; read-out: DIZ): 20.3 mm; zone of inhibition at 1000 µg/mL (Salmonella typhi [10]; [15]): 27 mm; MBC (Salmonella typhi [11]; Salmonella enterica): 6.25 µg/mL (≈ 10.7 µM); MBC (Salmonella paratyphi [12]; Salmonella enterica): 6.25 µg/mL (≈ 10.7 µM)

Source: ChEMBL document CHEMBL4177578, “Synthesis, pharmacological activities and molecular docking studies of pyrazolyltriazoles as anti-bacterial and anti-inflammatory agents” (Bioorg Med Chem, 2017)
